Results on four compounds are retold here after ChEMBL document CHEMBL1131567, “Ethnobotanical-directed discovery of the antihyperglycemic properties of cryptolepine: its isolation from Cryptolepis sanguinolenta, synthesis, and in vitro and in vivo activities” (1998).

“And” between values parts separate entries of the source, which are not always exact repeats. Equal entries are not always repeated.

The species entered for experiment [1] is Mus musculus. Briefly: Food intake in db/db Mice expressed as gram/mouse/day and the observation made is after 48 hr. Type of experiment: functional. In a few lines:
(§1)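 Male C57BL/Ks-db/db mice, 8-9 weeks old, housed 4/cage at 22 °C with chow and water ad libitum. Mice with tail-vein plasma glucose of 350-600 mg/dL were grouped at eight per group with matched mean glucose. Oral gavage once daily for 1 or 2 days at 30 or 100 mg/kg, with vehicle control. Body weight and cage food consumption measured after 24-27 h.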

Experiment [2] relates to Mus musculus. Kind of experiment: Mean body weight expressed as grams/mouse at 24hrs, when given at 100 mg/kg. Type of experiment: functional. A digest of the protocol:
as §1

The test system of experiment [3] is Mus musculus. Briefly: In vivo plasma glucose lowering in db/db mice, given at 100 mg/kg in mouse, after 24 hr.
In experiment [4] the test system is Mus musculus. Kind of experiment: Mean body weight expressed as grams/mouse at 0hrs, when given at 100 mg/kg. Type of experiment: functional. In a few lines: as §1
Experiment [5] has as its system Mus musculus. Briefly: In vivo plasma glucose lowering in db/db mice, given at 100 mg/kg in mouse, after 3 hr.
The test system of experiment [6] is Mus musculus. Briefly: Compound was evaluated for the in vivo effects on plasma glucose concentrations in db/db mice administered at a dose of 20 mg/kg mean body weight expressed as grams/mouse at 0 hr. The format is functional.
The test system of experiment [7] is Mus musculus. Kind of experiment: Effect when given at 30 mg/kg in (db/db)mice,3 days postdose. The format is functional. In a few lines:
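db/db mice, eight per group with matched initial glucose, dosed orally by gavage once daily with vehicle or 30 mg/kg. Tail-vein blood taken predose and 3 h postdosing. Plasma glucose measured colorimetrically by glucose oxidase assay. Groups compared with vehicle by ANOVA and Fisher's post-hoc test.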

In experiment [8] the test system is Mus musculus. Briefly: Food intake in db/db Mice expressed as gram/mouse/day and the observation made at 24 - 48 Hrs, in db/db mice administered at a dose of 30 mg/kg. The format is functional. In a few lines:
as §1

Experiment [9] relates to Mus musculus. Kind of experiment: Mean body weight expressed as grams/mouse (C57BL/ks) at 0hrs, when given at 30 mg/kg. The format is functional. A digest of the protocol: (§2)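 Lean C57BL/ks mice dosed at 30 mg/kg/day, with vehicle control, n = 8. Plasma glucose measured predose and on day 3. Body weight recorded at 0, 24 and 48 h; food intake per mouse per day over 0-24 and 24-48 h. Vehicle comparison by Student's t-test.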

Experiment [10] relates to Mus musculus. Kind of experiment: Food intake in db/db Mice expressed as gram/mouse/day and the observation made at 0 - 24 Hrs, in db/db mice administered at a dose of 20 mg/kg. Type of experiment: functional.
Experiment [11] has as its system Mus musculus. Briefly: Food intake in C57BL/ks Mice expressed as gram/mouse/day and the observation made at 0 -24 Hrs, when administered at a dose of 30 mg/kg. The format is functional. In a few lines:
as §2

Experiment [12] relates to Mus musculus. Briefly: Mean body weight expressed as grams/mouse (C57BL/ks) at 24hrs, when given at 30 mg/kg. Type of experiment: functional. A digest of the protocol:
as §2

Experiment [13] has as its system Mus musculus. Kind of experiment: Compound was evaluated for the in vivo effects on plasma glucose concentrations in db/db mice administered at a dose of 30 mg/kg mean body weight expressed as grams/mouse at 24 hr. Type of experiment: functional. A digest of the protocol: as §1
The test system of experiment [14] is Rattus norvegicus. Briefly: […] effect of drug administration on Body weight in Fructose fed STZ-treated rats, after 24 hr (Treatment group - Fructose/STZ + cryptoline HCl, 30 mg/kg). The format is functional. The following applies: in the assay text read “on day 3” for “after 24 hr”. In a few lines:
(§3)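 Male Sprague-Dawley rats, 8 weeks old, given STZ 55 mg/kg iv and a 60% fructose diet for 1 week. Rats with serum glucose of 250-350 mg/dL were sorted into matched groups (n = 14). Oral gavage once daily for 3 days with vehicle or 30 mg/kg in 2% DMSO, 10 mL/kg. Noninjected chow-fed vehicle controls (n = 19). Body weight and cage food consumption recorded daily.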

The test system of experiment [15] is Mus musculus. Briefly: Food intake in C57BL/ks Mice expressed as gram/mouse/day and the observation made at 24-48 Hrs, when administered at a dose of 30 mg/kg. The format is functional. A digest of the protocol:
as §2

The test system of experiment [16] is Mus musculus. Briefly: Compound was evaluated for the in vivo effects on plasma glucose concentrations in db/db mice administered at a dose of 30 mg/kg mean body weight expressed as grams/mouse at 0 hr. The format is functional. In a few lines: as §1
Experiment [17] concerns Mus musculus. Kind of experiment: Mean body weight expressed as grams/mouse (C57BL/ks) at 48hrs, when given at 30 mg/kg. The format is functional. A digest of the protocol:
as §2

Experiment [18] is filed under the species Mus musculus. Briefly: Food intake in db/db Mice expressed as gram/mouse/day and the observed after 48 hr. The format is functional. A digest of the protocol: as §1
Experiment [19] concerns Rattus norvegicus. Briefly: […] effect of drug administration on food consumption in Fructose fed STZ-treated rats (Treatment group - Fructose/STZ + cryptoline HCl, 30 mg/kg). Type of experiment: functional. A digest of the protocol: as §3
Experiment [20] concerns Mus musculus. Briefly: Food intake in db/db Mice expressed as gram/mouse/day and the observation made at 0 - 24 Hrs, in db/db mice administered at a dose of 30 mg/kg. Type of experiment: functional. A digest of the protocol:
as §1

The subject of experiment [21] is Mus musculus. Briefly: Compound was evaluated for the in vivo effects on plasma glucose concentrations in db/db mice administered at a dose of 20 mg/kg mean body weight expressed as grams/mouse at 24 hr. Type of experiment: functional.
In experiment [22] the test system is Mus musculus. Kind of experiment: Food intake in db/db Mice expressed as gram/mouse/day and the observation made at 24 - 48 Hrs, in db/db mice administered at a dose of 20 mg/kg. Type of experiment: functional.
For experiment [23], the system named is Mus musculus. Briefly: Effect when given at 30 mg/kg in (C57BL/ks) mouse,Predose. The format is functional. In a few lines: as §2
Experiment [24] deals with Rattus norvegicus. Briefly: […] effect of drug administration on Body weight in Fructose fed STZ-treated rats, pre dose ((Treatment group - Fructose/STZ + cryptoline HCl, 30 mg/kg). Type of experiment: functional. A digest of the protocol: as §3
The test system of experiment [25] is Mus musculus. Briefly: Effect when given at 30 mg/kg in (C57BL/ks) mouse, after day 3. Type of experiment: functional. In a few lines:
as §2

Take `Cn1c2ccccc2c2nc3ccccc3cc21`: in the experiment filed under Mus musculus [1], the Food intake amounted to 4.4 g mouse-1 day-1. Besides, the Mean body weight in the experiment with Mus musculus [2] is 42 g mouse-1; with Mus musculus [4], 41.4 g mouse-1. Besides, the values for the Change of predose with Mus musculus [3] and in the experiment on Mus musculus [5] were 14.1% and 15.3%, respectively.

In the case of `C[n+]1c2ccccc2cc2[n-]c3ccccc3c21.Cl` [CRYPTOLEPINE HYDROCHLORIDE], the Mean body weight in the experiment on Mus musculus [6] is 38 g mouse-1 and 37.4 g mouse-1; in the experiment on Mus musculus [2], 39.8 g mouse-1; with Mus musculus [9], 23.7 g mouse-1; with Mus musculus [12], 23.3 g mouse-1; in the experiment on Mus musculus [13] it was 36.9 g mouse-1; with Mus musculus [4], 41 g mouse-1. Also, the Mean body weight with Mus musculus [16] is 37 g mouse-1 and 35.5 g mouse-1; with Mus musculus [17], 22.7 g mouse-1; in the experiment with Mus musculus [21], 37.9 g mouse-1. The Change of predose is 358 mg/dL with Mus musculus [7]; -43.1% in the experiment with Mus musculus [3]; -16.4% in the experiment on Mus musculus [5]; 184 mg/dL in the experiment on Mus musculus [23]; 171 mg/dL with Mus musculus [25]. Besides, the Food intake in the experiment on Mus musculus [8] stood at 2.4 g mouse-1 day-1; in the experiment with Mus musculus [10], 3.3 g mouse-1 day-1; in the experiment with Mus musculus [11] it was 2.7 g mouse-1 day-1; with Mus musculus [15], 2.3 g mouse-1 day-1; in the experiment listed under Mus musculus [18], 0.9 g mouse-1 day-1; in the experiment with Rattus norvegicus [19] it was 18 g/day. For the same compound, the Food intake in the experiment on Mus musculus [20] amounted to 2.4 g mouse-1 day-1; with Mus musculus [22], 3.8 g mouse-1 day-1. Further, the Body weight with Rattus norvegicus [14] worked out at 223 g; in the experiment with Rattus norvegicus [24], 201 g.

In the experiment filed under Mus musculus [1], `C[n+]1c2ccccc2cc2[n-]c3ccccc3c21` [CRYPTOLEPINE] yielded a Food intake of 1 g mouse-1 day-1. The Mean body weight was 38.7 g mouse-1 in the experiment with Mus musculus [2] and 39.4 g mouse-1 with Mus musculus [4]. The Change of predose is listed as -30% in the experiment on Mus musculus [3] and -19.7% in the experiment on Mus musculus [5].

In the experiment listed under Mus musculus [1], `C[n+]1c2ccccc2cc2[nH]c3ccccc3c21.[I-]` [CRYPTOLEPTINE IODIDE] gave a Food intake of 1 g mouse-1 day-1. The Mean body weight in the experiment with Mus musculus [2] is listed as 41.9 g mouse-1; in the experiment on Mus musculus [4], 42.7 g mouse-1. Besides, the Change of predose in the experiment on Mus musculus [3] is given as -22.5%; in the experiment with Mus musculus [5] it was -11.5%.
